Source: ChEMBL document CHEMBL5058577, “EUbOPEN Chemogenomics Library 2 (Multiplex)” (2022)

Test system: HEK-293T
Experiment: Multiplex assay against HEK293T
Type: toxicity, cell-based
Conditions: human
Method in brief: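 Hoechst33342, BioTracker Green Microtubule Cytoskeleton Dye, MitoTracker Red and Annexin V Alexa Fluor 680 were added to live cells at seeding, and imaging on a CQ1 microscope at 37°C and 5% CO2 followed compound addition. Gating by CellPathfinder machine learning separated cells into Hoechst high-intensity objects or normal cells, then normal cells into healthy, pyknosed or fragmented nuclei, then pyknosed cells into mitotic or apoptotic. Per cents of healthy-nucleus cells are reported for the tubulin, mitochondrial-mass and membrane-permeability phenotypes.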

[1] = 12 h, 1 µM, compound concentration 1 uM, replicate 1
[2] = 12 h, 1 µM, compound concentration 1 uM, replicate 2
[3] = 12 h, 10 µM, compound concentration 10 uM, replicate 1
[4] = 12 h, 10 µM, compound concentration 10 uM, replicate 2
[5] = 24 h, 1 µM, compound concentration 1 uM, replicate 1
[6] = 24 h, 1 µM, compound concentration 1 uM, replicate 2
[7] = 24 h, 10 µM, compound concentration 10 uM, replicate 1
[8] = 24 h, 10 µM, compound concentration 10 uM, replicate 2
[9] = 48 h, 1 µM, compound concentration 1 uM, replicate 1
[10] = 48 h, 1 µM, compound concentration 1 uM, replicate 2
[11] = 48 h, 10 µM, compound concentration 10 uM, replicate 1
[12] = 48 h, 10 µM, compound concentration 10 uM, replicate 2

## COc1cccc2c1c(NS(=O)(=O)c1ccc(Cl)s1)nn2Cc1cccc(CNC(=O)C(C)(C)O)c1
[1]
  Population Apoptotic (%): 31%
  Population Fragmented Nuclei (%): 6%
  Population Healthy Nuclei (%): 82%
  Population Hoechst High Intensity Objects (%): 6%
  Population Membrane Permeable-Phenotype (%): 0%
  Population Mitochondria Different-Phenotype (%): 39%
  Population Mitotic Cells (%): 68%
  Population Normal (%): 93%
  Population Pyknosed Nuclei (%): 10%
  Population Tubulin-Different-Phenotype (%): 26%
  Total Cell Count: 469
[2]
  Population Apoptotic (%): 34%
  Population Fragmented Nuclei (%): 7%
  Population Healthy Nuclei (%): 77%
  Population Hoechst High Intensity Objects (%): 10%
  Population Mitochondria Different-Phenotype (%): 52%
  Population Mitotic Cells (%): 65%
  Population Normal (%): 89%
  Population Pyknosed Nuclei (%): 15%
  Population Tubulin-Different-Phenotype (%): 23%
  Total Cell Count: 315
[3]
  Population Apoptotic (%): 42%
  Population Fragmented Nuclei (%): 6%
  Population Healthy Nuclei (%): 80%
  Population Hoechst High Intensity Objects (%): 7%
  Population Membrane Permeable-Phenotype (%): 0%
  Population Mitochondria Different-Phenotype (%): 51%
  Population Mitotic Cells (%): 57%
  Population Normal (%): 92%
  Population Pyknosed Nuclei (%): 12%
  Population Tubulin-Different-Phenotype (%): 38%
  Total Cell Count: 356
[4]
  Population Apoptotic (%): 35%
  Population Fragmented Nuclei (%): 5%
  Population Healthy Nuclei (%): 78%
  Population Hoechst High Intensity Objects (%): 11%
  Population Mitochondria Different-Phenotype (%): 69%
  Population Mitotic Cells (%): 65%
  Population Normal (%): 88%
  Population Pyknosed Nuclei (%): 16%
  Population Tubulin-Different-Phenotype (%): 33%
  Total Cell Count: 280
[5]
  Population Apoptotic (%): 26%
  Population Fragmented Nuclei (%): 7%
  Population Healthy Nuclei (%): 81%
  Population Hoechst High Intensity Objects (%): 2%
  Population Membrane Permeable-Phenotype (%): 0%
  Population Mitochondria Different-Phenotype (%): 22%
  Population Mitotic Cells (%): 73%
  Population Normal (%): 97%
  Population Pyknosed Nuclei (%): 11%
  Population Tubulin-Different-Phenotype (%): 17%
  Total Cell Count: 617
[6]
  Population Apoptotic (%): 44%
  Population Fragmented Nuclei (%): 6%
  Population Healthy Nuclei (%): 84%
  Population Hoechst High Intensity Objects (%): 7%
  Population Mitochondria Different-Phenotype (%): 37%
  Population Mitotic Cells (%): 55%
  Population Normal (%): 92%
  Population Pyknosed Nuclei (%): 8%
  Population Tubulin-Different-Phenotype (%): 15%
  Total Cell Count: 357
[7]
  Population Apoptotic (%): 40%
  Population Fragmented Nuclei (%): 10%
  Population Healthy Nuclei (%): 73%
  Population Hoechst High Intensity Objects (%): 5%
  Population Membrane Permeable-Phenotype (%): 0%
  Population Mitochondria Different-Phenotype (%): 34%
  Population Mitotic Cells (%): 60%
  Population Normal (%): 94%
  Population Pyknosed Nuclei (%): 16%
  Population Tubulin-Different-Phenotype (%): 23%
  Total Cell Count: 462
[8]
  Population Fragmented Nuclei (%): 9%
  Population Healthy Nuclei (%): 77%
  Population Mitochondria Different-Phenotype (%): 46%
  Population Pyknosed Nuclei (%): 12%
  Population Tubulin-Different-Phenotype (%): 22%
  Total Cell Count: 384
[9]
  Population Apoptotic (%): 16%
  Population Fragmented Nuclei (%): 10%
  Population Healthy Nuclei (%): 83%
  Population Hoechst High Intensity Objects (%): 2%
  Population Membrane Permeable-Phenotype (%): 0%
  Population Mitochondria Different-Phenotype (%): 18%
  Population Mitotic Cells (%): 83%
  Population Normal (%): 97%
  Population Pyknosed Nuclei (%): 6%
  Population Tubulin-Different-Phenotype (%): 11%
  Total Cell Count: 1062
[10]
  Population Apoptotic (%): 28%
  Population Fragmented Nuclei (%): 11%
  Population Membrane Permeable-Phenotype (%): 2%
  Population Mitochondria Different-Phenotype (%): 21%
  Population Mitotic Cells (%): 71%
  Population Pyknosed Nuclei (%): 4%
  Population Tubulin-Different-Phenotype (%): 10%
  Total Cell Count: 591
[11]
  Population Apoptotic (%): 26%
  Population Fragmented Nuclei (%): 16%
  Population Healthy Nuclei (%): 72%
  Population Hoechst High Intensity Objects (%): 4%
  Population Membrane Permeable-Phenotype (%): 0%
  Population Mitochondria Different-Phenotype (%): 25%
  Population Mitotic Cells (%): 73%
  Population Normal (%): 95%
  Population Pyknosed Nuclei (%): 10%
  Population Tubulin-Different-Phenotype (%): 16%
  Total Cell Count: 646
[12]
  Population Apoptotic (%): 35%
  Population Fragmented Nuclei (%): 8%
  Population Healthy Nuclei (%): 83%
  Population Mitochondria Different-Phenotype (%): 27%
  Population Mitotic Cells (%): 65%
  Population Pyknosed Nuclei (%): 7%
  Population Tubulin-Different-Phenotype (%): 12%
  Total Cell Count: 550
